Assay results taken from ChEMBL document CHEMBL1144414, “C-5-disubstituted barbiturates as potential molecular probes for noninvasive matrix metalloproteinase imaging” (J Med Chem, 2005).

Assays:
[1] = organism: Homo sapiens; assay: Ratio of IC50 for human Matrix metalloprotease 2 binding and Matrix metalloprotease 9
[2] = Partition coefficient (logD7.4); format: physicochemical; details: octanol/water, pH 7.4
[3] = molecular target: T1, 72 kDa type IV collagenase (Homo sapiens, UniProt P08253); assay: In vitro inhibition of human Matrix metalloprotease 2
How it was run: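 Human active MMP-2 (1 nM) preincubated with inhibitor (10 pM to 1 mM) in 50 mM Tris·HCl pH 7.5, 0.2 M NaCl, 5 mM CaCl2, 20 µM ZnSO4, 0.05% Brij 35, 37 °C, 30 min. Fluorogenic Mca-Pro-Leu-Gly-Leu-Dpa-Ala-Arg-NH2 substrate (10 µL of 50 µM into 90 µL) added. Fluorescence (ex 330/em 390 nm) followed at 37 °C. Initial 10-min rates fitted by nonlinear regression for IC50.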

[4] = molecular target: T2, Matrix metalloproteinase-9 (Homo sapiens, UniProt P14780); assay: (§1) In vitro inhibition of human Matrix metalloprotease 9
How it was run: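 Human active MMP-9 (2 nM) preincubated 30 min at 37 °C with inhibitor (10 pM to 1 mM) in 50 mM Tris·HCl pH 7.5, 0.2 M NaCl, 5 mM CaCl2, 20 µM ZnSO4, 0.05% Brij 35. Fluorogenic Mca-Pro-Leu-Gly-Leu-Dpa-Ala-Arg-NH2 substrate added from a 50 µM stock. Fluorescence (ex 330/em 390 nm) followed at 37 °C. Initial 10-min linear rates versus dose; IC50 by nonlinear regression.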

[5] = molecular target: T2, Matrix metalloproteinase-9; assay: as §1; remark: listed apart in the source
[6] = molecular target: T1, 72 kDa type IV collagenase; assay: In vitro inhibition of human Matrix metalloprotease 2; I.A.=inactive
How it was run: (§2)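 Human active enzyme, MMP-2 at 1 nM or MMP-9 at 2 nM, preincubated 30 min at 37 °C with inhibitor (10 pM to 1 mM) in 50 mM Tris·HCl pH 7.5, 0.2 M NaCl, 5 mM CaCl2, 20 µM ZnSO4, 0.05% Brij 35. Mca-PLGL-Dpa-AR-NH2 substrate added, fluorescence followed at 37 °C (ex 330/em 390 nm). Initial 10-min rates fitted by nonlinear regression for IC50.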

[7] = molecular target: T2, Matrix metalloproteinase-9; assay: In vitro inhibition of human Matrix metalloprotease 9; I.A.=inactive; how it was run: as §2

T1 sequence (P08253 whole entry): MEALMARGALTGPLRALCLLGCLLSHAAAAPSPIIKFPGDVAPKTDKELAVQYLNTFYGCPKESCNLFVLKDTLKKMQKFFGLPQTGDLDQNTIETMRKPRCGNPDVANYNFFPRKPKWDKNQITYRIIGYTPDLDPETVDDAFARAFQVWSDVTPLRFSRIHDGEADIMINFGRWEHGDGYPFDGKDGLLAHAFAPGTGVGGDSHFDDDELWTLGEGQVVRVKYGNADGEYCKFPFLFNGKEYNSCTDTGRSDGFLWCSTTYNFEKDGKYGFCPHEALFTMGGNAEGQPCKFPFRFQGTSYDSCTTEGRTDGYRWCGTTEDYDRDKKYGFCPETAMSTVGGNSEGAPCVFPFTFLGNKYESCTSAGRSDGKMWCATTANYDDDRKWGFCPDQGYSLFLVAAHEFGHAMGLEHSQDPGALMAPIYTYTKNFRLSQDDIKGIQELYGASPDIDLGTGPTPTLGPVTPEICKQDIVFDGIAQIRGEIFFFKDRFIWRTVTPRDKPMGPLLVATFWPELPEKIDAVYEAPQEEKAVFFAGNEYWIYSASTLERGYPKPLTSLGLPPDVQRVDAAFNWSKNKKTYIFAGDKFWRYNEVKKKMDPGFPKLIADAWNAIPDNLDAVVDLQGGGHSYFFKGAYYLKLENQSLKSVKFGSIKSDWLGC
T2 sequence (P14780 whole entry): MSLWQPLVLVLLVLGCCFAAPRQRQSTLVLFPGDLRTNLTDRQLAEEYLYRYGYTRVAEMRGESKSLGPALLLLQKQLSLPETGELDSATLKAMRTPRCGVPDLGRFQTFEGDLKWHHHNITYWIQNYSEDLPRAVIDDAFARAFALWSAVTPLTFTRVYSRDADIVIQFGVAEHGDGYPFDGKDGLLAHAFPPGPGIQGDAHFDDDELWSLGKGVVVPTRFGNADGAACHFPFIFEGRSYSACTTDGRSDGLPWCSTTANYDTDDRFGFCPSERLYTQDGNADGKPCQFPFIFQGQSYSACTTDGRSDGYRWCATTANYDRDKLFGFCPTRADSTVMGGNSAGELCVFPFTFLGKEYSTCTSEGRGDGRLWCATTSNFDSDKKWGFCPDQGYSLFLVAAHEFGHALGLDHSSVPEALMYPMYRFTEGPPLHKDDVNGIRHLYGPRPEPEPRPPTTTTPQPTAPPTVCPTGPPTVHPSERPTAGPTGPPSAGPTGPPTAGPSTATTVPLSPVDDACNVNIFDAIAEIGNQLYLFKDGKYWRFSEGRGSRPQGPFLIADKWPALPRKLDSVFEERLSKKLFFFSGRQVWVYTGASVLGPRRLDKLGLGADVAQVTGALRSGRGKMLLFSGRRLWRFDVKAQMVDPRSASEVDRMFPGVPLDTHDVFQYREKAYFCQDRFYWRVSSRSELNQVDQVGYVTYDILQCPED

O=C1NC(=O)C(c2ccc(Oc3ccc(I)cc3)cc2)(N2CCN(CCO)CC2)C(=O)N1
Selectivity [1]: 3.5
logD [2]: 3.68

O=C1NC(=O)C(c2ccc(Oc3ccc(Br)cc3)cc2)(N2CCNCC2)C(=O)N1
Selectivity [1]: 2.5
IC50 [3]: 0.005 µM
IC50 [4]: 0.002 µM
logD [2]: 3.04

CC(C)[C@@H](NS(=O)(=O)c1ccc(NC(=O)c2ccc(O[11CH3])cc2)cc1)C(=O)O
IC50 [5]: 0.2 µM
IC50 [3]: 0.11 µM

NCCN1CCN(C2(c3ccc(Oc4ccc(Br)cc4)cc3)C(=O)NC(=O)NC2=O)CC1
Selectivity [1]: 0.71
IC50 [3]: 0.01 µM
IC50 [4]: 0.014 µM
logD [2]: 0.78

O=C1NC(=O)C(c2ccc(Oc3ccc(Br)cc3)cc2)(N2CCN(CCBr)CC2)C(=O)N1
Selectivity [1]: 1.2
IC50 [3]: 0.03 µM
IC50 [4]: 0.026 µM
logD [2]: 4.67

C[Si](C)(C)c1ccc(N2CCN(C3(c4ccc(Oc5ccc(Br)cc5)cc4)C(=O)NC(=O)NC3=O)CC2)cc1
Selectivity [1]: 2.7
IC50 [3]: 1.5 µM
IC50 [4]: 0.55 µM
logD [2]: 8.32

O=C1NC(=O)C(c2ccc(Oc3ccc(Br)cc3)cc2)(N2CCN(c3ccc(F)cc3)CC2)C(=O)N1
Selectivity [1]: 0.63
logD [2]: 6.11

O=C(O)CCN1CCN(C2(c3ccc(Oc4ccc(Br)cc4)cc3)C(=O)NC(=O)NC2=O)CC1
Selectivity [1]: 3.3
IC50 [3]: 0.085 µM
IC50 [4]: 0.026 µM
logD [2]: 0.81

O=C1NC(=S)NC(=O)C1(c1ccc(Oc2ccc(Br)cc2)cc1)N1CCN(CCO)CC1
IC50 [3]: 0.00721 µM
logD [2]: 3.85

COCCN1CCN(C2(c3ccc(Oc4ccc(OC)cc4)cc3)C(=O)N(C)C(=O)N(C)C2=O)CC1
IC50 [6]: Not Active
IC50 [7]: Not Active
logD [2]: 0.95

CC(C)[C@@H](NS(=O)(=O)c1ccc(C#CCCCC[18F])cc1)C(=O)O
IC50 [3]: 1.9 µM

O=C1NC(=O)C(c2ccc(Oc3ccc(Br)cc3)cc2)(N2CCN(c3ccc(I)cc3)CC2)C(=O)N1
Selectivity [1]: 8.6
IC50 [3]: 0.086 µM
IC50 [4]: 0.01 µM
logD [2]: 7.22

O=C1NC(=O)C(c2ccc(Oc3ccc(Br)cc3)cc2)(N2CCN(C(=O)c3cccc(I)c3)CC2)C(=O)N1
Selectivity [1]: 0.75
IC50 [3]: 0.015 µM
IC50 [4]: 0.02 µM
logD [2]: 5.86

CC(C)N1CCN(C2(c3ccc(Oc4ccc(Br)cc4)cc3)C(=O)NC(=O)NC2=O)CC1
Selectivity [1]: 26
logD [2]: 4.47

O=C1NC(=O)C(c2ccc(Oc3ccc(Br)cc3)cc2)(N2CCN(CCO)CC2)C(=O)N1
Selectivity [1]: 2.3
logD [2]: 3.42

COc1ccc(Oc2ccc(C3(N4CCN(CCO)CC4)C(=O)NC(=O)NC3=O)cc2)cc1
Selectivity [1]: 1.5
logD [2]: 1.79

O=C1NC(=O)C(c2ccc(Oc3ccc(Br)cc3)cc2)(N2CCN(c3ccc([N+](=O)[O-])cc3)CC2)C(=O)N1
Selectivity [1]: 0.28
IC50 [3]: 0.016 µM
IC50 [4]: 0.057 µM
logD [2]: 6.27

O=C1NC(=O)C(c2ccc(Oc3ccc(Br)cc3)cc2)C(=O)N1
IC50 [3]: 3.7 µM
logD [2]: 0.41
